HTR1E agonist: activates the human 5-HT1E serotonin receptor | CHO 5-HT1E Ga15 NFAT-bla reporter, FRET; 0% DMSO wells, 100% control agonist wells | activation, % at 6 µM | actives 0.69% (n = 65,000) | AID 574;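 active = activation above a set limit, the screen-wide mean activation plus 3 SD, cut at about 8.5% in these data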;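 also: 100% = positive control agonist at 1 µM giving full maximal response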
Target sequence (P28566 whole entry, looked up): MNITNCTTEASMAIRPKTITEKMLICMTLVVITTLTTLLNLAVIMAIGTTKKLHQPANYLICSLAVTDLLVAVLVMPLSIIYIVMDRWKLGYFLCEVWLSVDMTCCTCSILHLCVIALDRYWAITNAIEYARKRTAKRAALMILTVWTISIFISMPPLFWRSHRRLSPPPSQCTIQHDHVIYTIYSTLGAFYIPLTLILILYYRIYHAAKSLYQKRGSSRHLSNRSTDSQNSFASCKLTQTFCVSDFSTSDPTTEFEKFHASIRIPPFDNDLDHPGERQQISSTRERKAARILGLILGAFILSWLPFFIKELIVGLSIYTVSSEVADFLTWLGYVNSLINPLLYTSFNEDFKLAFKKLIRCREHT
5HT1a ag: activates the human 5-HT1a serotonin receptor. P08908. CHO 5-HT1a Ga15 NFAT-bla reporter, FRET ratio; 0% basal, 100% maximal reference agonist. activation, % at 10 µM. actives 0.56% (n = 65,000);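 active = activation above the screen-wide mean activation plus 3 SD, cut at about 19% in these data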;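 also: 0% = DMSO wells and 100% = 5-CT at EC100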
5HT1a antag: blocks the human serotonin 5-HT1a receptor; P08908; actives 0.68% (n = 62,000); CHO 5-HT1a Ga15 NFAT-bla reporter, antagonist mode; inhibition, % at 10 µM;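 active = inhibition above the mean of all tested compounds plus 3 SD, cut at about 43% in these data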;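 also: receptor stimulated by 5-CT agonist at 100 nM near EC80; beta-lactamase reporter measured by ratiometric fluorescence of a cleavable substrate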
HTR1E antagonist: blocks the human 5-HT1E serotonin receptor; P28566; inhibition, % at 6 µM; actives 0.99% (n = 65,000); CHO 5-HT1E Ga15 NFAT-bla reporter, FRET, antagonist;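 active = inhibition above a set limit, the mean inhibition across every tested compound plus 3 SD, cut at about 29% in these data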;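 also: signal is the 460 over 535 nm emission ratio of beta-lactamase substrate; 0% = agonist plus DMSO wells and 100% = wells without agonist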
S1P3 agonist: agonists of human S1P3 receptor. activation, % at 4.5 µM. Q99500. S1P3 NFAT-BLA reporter cells, agonism, FRET ratio; relative to 1 µM S1P, basal subtracted. actives 0.1% (n = 60,000);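 active = activation above the screen-wide mean plus 3 SD, cut at about 4.5% in these data, passing the limit was not always enough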
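material = human S1P3 NFAT-BLA reporter CHO cells | schedule = 4 h compound at 37 °C, 2 h substrate at RT | measured by = fluorescent BLA substrate, ex 405 nm, em 460/535 nm ratio | controls = 1 µM S1P reference | replication = primary once, confirmation triplicate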
Active calls of the source: *. This is a sample that favours compounds with a hit; in the whole collection about 2.6% have one here.

Cn1nnnc1Sc1ncnc2scc(-c3ccccc3)c12 was read as HTR1E agonist 0.2, 5HT1a ag -0.8, 5HT1a antag 32.0, HTR1E antagonist 28.1 and S1P3 agonist -1.3.
For CCN(CC)c1ccc2cc(NC(=O)CCC(=O)O)c(=O)oc2c1 the results were HTR1E agonist -0.1, 5HT1a ag -3.4, 5HT1a antag 40.5, HTR1E antagonist 55.4* and S1P3 agonist -1.6.
Screening CCCCN(C)CCNC(=O)Cn1ncc2c(=O)oc3ccc(C)cc3c21 returned HTR1E agonist 10.3*, 5HT1a ag -0.9, 5HT1a antag 0.9, HTR1E antagonist -10.3 and S1P3 agonist -0.2.
Screening CN(C)CCCN1C(=O)C(=O)/C(=C(/O)c2ccc(S(=O)(=O)N(C)C)cc2)C1c1ccncc1 (stereo not given) returned HTR1E agonist -0.6, 5HT1a ag 0.7, 5HT1a antag -1.4, HTR1E antagonist -8.0 and S1P3 agonist 0.0.
For CCC(=O)N1CCN(c2nc(C)nc3sc(C)c(C)c23)CC1 the results were HTR1E agonist 0.1, 5HT1a ag -0.7, 5HT1a antag 4.4, HTR1E antagonist 3.9 and S1P3 agonist -1.1.
For COc1ccc(-n2nnc3c(SCC(=O)N4CCN(c5ccccc5)CC4)ncnc32)cc1 the results were HTR1E agonist -1.6, 5HT1a ag -0.6, 5HT1a antag 2.1, HTR1E antagonist 3.0 and S1P3 agonist -1.4.
For CCOc1ccc(OC(=O)c2cccnc2)cc1 the results were HTR1E agonist 0.0, 5HT1a ag -3.7, 5HT1a antag 11.1, HTR1E antagonist -8.8 and S1P3 agonist -0.7.
For N#Cc1c(N)nc(SCC(=O)NCCc2ccccc2)c(C#N)c1-c1cccs1 the results were HTR1E agonist 1.5, 5HT1a ag 12.3, HTR1E antagonist 12.9 and S1P3 agonist -4.4.
Screening CCOc1ccc(CCNS(=O)(=O)c2cnc[nH]2)cc1OCC returned HTR1E agonist -0.5, 5HT1a ag 0.6, 5HT1a antag -0.6, HTR1E antagonist 31.3* and S1P3 agonist -1.1.
`CC1=C(C)C(=O)NC(Nc2nc(C)c3cc(C)cc(C)c3n2)N1` (stereo not given) gave HTR1E agonist 0.0, 5HT1a ag -0.3, 5HT1a antag -17.5, HTR1E antagonist 1.8 and S1P3 agonist 0.8.
`CCCCOc1ccc(OCCNS(=O)(=O)N(C)C)cc1` gave HTR1E agonist 0.3, 5HT1a ag -1.4, 5HT1a antag -10.5, HTR1E antagonist -11.2 and S1P3 agonist -0.2.
For COc1ccc(N2C(=O)CC(NCc3ccncc3)C2=O)cc1 (stereo not given) the results were HTR1E agonist 0.2, 5HT1a ag -1.1, 5HT1a antag 0.7, HTR1E antagonist 77.4* and S1P3 agonist 0.0.
Screening c1ccc2sc(SN3CCOCC3)nc2c1 returned HTR1E agonist -0.8, 5HT1a ag -0.6, 5HT1a antag -15.3 and HTR1E antagonist -11.2.
For COc1ccc(N2C(=O)C3CCCN3C2c2cccc(OC)c2OC)cc1 (stereo not given) the results were HTR1E agonist 0.1, 5HT1a ag 101.5*, 5HT1a antag 0.9, HTR1E antagonist 4.5 and S1P3 agonist -0.7.
Screening COc1ccc(N2CCN(CC(O)c3c[nH]c4ccc(OC)cc34)CC2C)cc1 (stereo not given) returned HTR1E agonist -0.1, 5HT1a ag 22.9*, 5HT1a antag 19.4, HTR1E antagonist 3.4 and S1P3 agonist -0.6.
C=CCOc1cccc(C2c3c(oc4ccc(F)cc4c3=O)C(=O)N2CCCN2CCOCC2)c1 (stereo not given) was read as HTR1E agonist 0.8, 5HT1a ag -1.0, 5HT1a antag 2.6, HTR1E antagonist -1.2 and S1P3 agonist -0.8.
`CC(=O)NCCCc1c[nH]c2ccc(Cl)cc12` gave HTR1E agonist 0.7, 5HT1a ag 0.2, 5HT1a antag -2.4, HTR1E antagonist -10.7 and S1P3 agonist -2.3.
Screening Fc1ccccc1N1CCN(c2ncnc3[nH]ncc23)CC1 returned HTR1E agonist -0.6, 5HT1a ag 309.9*, 5HT1a antag -8.0, HTR1E antagonist 4.9 and S1P3 agonist 0.0.
For CCCn1c(Nc2nc3ccccc3n2C)nc2ccccc21 the results were HTR1E agonist -0.6, 5HT1a ag 1.3, 5HT1a antag 59.1*, HTR1E antagonist 54.1* and S1P3 agonist 0.6.
For O=C1CN(C(=O)OCc2ccccc2)c2ccccc2N1 the results were HTR1E agonist -0.2, 5HT1a ag -0.8, 5HT1a antag -15.2 and HTR1E antagonist 48.4*.
C=CCc1ccccc1OCC(O)CN1CCN(c2ccc(OC)cc2)CC1 (stereo not given) was read as HTR1E agonist -0.5, 5HT1a ag -0.8, 5HT1a antag 81.2*, HTR1E antagonist 10.5 and S1P3 agonist -0.4.
For COc1ccccc1N1CCN(CCc2n[nH]c(=S)n2-c2ccccc2)CC1 the results were HTR1E agonist 30.3*, 5HT1a ag 2.3, 5HT1a antag 69.2*, HTR1E antagonist 2.9 and S1P3 agonist -1.5.
CCN(CC)c1ccc2cc(C(=O)Nc3cccnc3N3CCOCC3)c(=O)oc2c1 was read as HTR1E agonist 0.1, 5HT1a ag 2.2, 5HT1a antag 2.4 and HTR1E antagonist -0.4.
COc1ccc(Cl)cc1NC(=O)CSc1ncnc2c1oc1ccccc12 was read as HTR1E agonist 0.4, 5HT1a ag -3.1, 5HT1a antag -1.1, HTR1E antagonist -6.1 and S1P3 agonist 0.5.
Screening COc1ccccc1N1CCN(CC(O)COc2ccc3c(C)cc(=O)oc3c2)CC1 (stereo not given) returned HTR1E agonist -0.3, 5HT1a ag 4.2, 5HT1a antag 88.1* and HTR1E antagonist -1.6.
COc1cc(C2=NOC(C(=O)NCc3ccc(F)cc3)C2)cc(OC)c1OC (stereo not given) was read as HTR1E agonist 0.1, 5HT1a ag -1.6, 5HT1a antag 55.6*, HTR1E antagonist 69.8* and S1P3 agonist -0.1.
CC(=O)Nc1ccccc1Sc1ccccc1 was read as HTR1E agonist -1.4, 5HT1a ag -2.2, 5HT1a antag 22.4, HTR1E antagonist 31.8* and S1P3 agonist -0.8.
Cc1c(Br)cc(C(=O)OC2CCN(C)CC2)c(C)c1C was read as HTR1E agonist -0.1, 5HT1a ag 0.1, 5HT1a antag -9.0, HTR1E antagonist -4.9 and S1P3 agonist -0.8.
`Cc1nc(NCCCn2ccnc2)c2oc3ccccc3c2n1` gave HTR1E agonist -1.1, 5HT1a ag -0.3, 5HT1a antag 22.1, HTR1E antagonist 32.5* and S1P3 agonist -1.8.
`COc1ccc(Cl)cc1N(CC(=O)Nc1ccc2c(c1)OCCO2)S(C)(=O)=O` gave HTR1E agonist -0.9, 5HT1a ag -1.5, 5HT1a antag 5.6, HTR1E antagonist 23.7 and S1P3 agonist -0.9.
`Brc1ccccc1C1=Nn2c(nnc2-c2ccccc2)SC1` gave HTR1E agonist -0.9, 5HT1a ag -1.9, 5HT1a antag 32.7, HTR1E antagonist 32.8* and S1P3 agonist -0.2.
